Measurements reported in ChEMBL document CHEMBL1135224, “Benzamide-based thiolcarbamates: a new class of HIV-1 NCp7 inhibitors” (Bioorg Med Chem Lett, 2002).

What was measured:
[1] = test system: Human immunodeficiency virus 1; assay: In vitro antiviral activity in HIV-1 CEM-SS cytoprotection assay.; assay type: functional, organism-based; conditions: Human immunodeficiency virus 1, CEM-SS
In short: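 Cytoprotection assay using CEM-SS cells infected with HIV-1 RF. Run in duplicate, with triplicates at each compound concentration; individual triplicates varied by 10% or less.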

CEM-SS = assay: In vitro cytotoxicity against CEM-SS cells.; assay type: functional, cell-based; conditions: Homo sapiens
In short: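 Growth inhibition of CEM-SS cells measured alongside the HIV-1 cytoprotection assay. Run in duplicate, with triplicates at each concentration; individual triplicates varied by 10% or less.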

Row | Structure (SMILES) | EC50 [1] | IC50 (CEM-SS)
1 | C[C@H](NC(=O)c1ccccc1SC(=O)NCCBr)C(N)=O | 920 nM | 8000 nM
2 | NC(=O)CCNC(=O)c1ccccc1SC(=O)NCCBr | 480 nM | 4900 nM
